High-throughput results from PubChem BioAssay.
Only a selection was taken, and hits are over-represented in it overall.
CHOP inhibitor: inhibitors of CHOP promoter induction, primary screen, cell-based, unfolded protein response, luciferase reporter | AID 2732, 2010 | 3.8% of 220,000 active | CHO-K1 CHOP-promoter luciferase, tunicamycin-induced, 15-18 h | inhibition, % at 10 µM;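 active means compounds that reduced the stress-induced luciferase reporter signal by more than about 70% of percent inhibition, limit read from the data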
FXN GAA850 act: FXN promoter activators, primary screen, cell-based, luciferase luminescence, HEK293 lucGAA850; HEK293 lucGAA850 FXN promoter luciferase reporter, 24 h; percent of 10 µM SAHA response; activation, % at 6 µM; 0.56% of 360,000 active; AID 540364, 2011;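 active means activation above the average of all compounds screened plus 3 SD, cutoff fixed separately per campaign, cut at about 7.5% in these data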
CHOP UPR activ: activators of apoptotic CHOP UPR arm, primary screen, cell-based, CHO-CHOP luciferase reporter, luminescence, uHTS. UPR activation; percent of tunicamycin response over DMSO baseline. activation, % at 10 µM. 0.34% of 330,000 active. AID 449763, 2010;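 active means at 10 µM dose, activation of 40% or more, normalized to positive control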
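assay system = CHO CHOP reporter cells | amount = 500 CHO-CHOP cells per well | buffer or medium = F12 with 10% FBS | incubation = 16-18 h cell attachment, then 6 h compound exposure, 37 °C | detection = luminescence read with Steady-Glo | read-out = percent activation relative to tunicamycin control | controls = tunicamycin high control, DMSO low control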
UPR XBP1 act: activators of adaptive XBP1 UPR arm, primary screen, cell-based, CHO-XBP1 luciferase reporter, luminescence, uHTS; IRE1-XBP1 UPR activation; percent of tunicamycin response, DMSO as zero; activation, % at 20 µM; 0.33% of 330,000 active; AID 463104, 2010;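 active means versus positive control, 20 µM dose yields 30% or more activation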
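Signal: luciferase luminescence; Assay system: CHO-XBP1 luciferase reporter cells; Amount: one thousand reporter cells per well; Dosing: 20 µM single concentration, DMSO 1%; Benchmarks: high control tunicamycin 10 µg/mL final, low control DMSO vehicle only; Schedule: 6 h compound exposure at 37 °C, 5% CO2; Evaluation: percent activation relative to tunicamycin reference.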
Of the large screens only hits and unclear results are named; the others gave an inactive call.

CC(NC(N)=O)C(=O)Nc1ccc(Cl)c(S(=O)(=O)Nc2ccc(Cl)cc2)c1 (centres undefined)	none
S=C(Nc1ccc(Oc2ccccc2)cc1)NC1CCCCC1	CHOP inhibitor 75
Clc1ccc(-c2nc3ccccc3n2OCc2ccccc2)cc1	CHOP inhibitor 81
CCC(=O)N1CCCC1(C)C(=O)NCc1ccc(SC)cc1 (centres undefined)	none (no result: CHOP inhibitor, CHOP UPR activ, UPR XBP1 act)
O=C(Cn1cc(COc2ccc(Cl)c(Cl)c2)nn1)NS(=O)(=O)c1ccccc1OC(F)(F)F	none (no result: CHOP inhibitor, CHOP UPR activ, UPR XBP1 act)
Cc1c(C(=O)Nc2ccc(F)cc2)oc2ccc(S(=O)(=O)N3CCC4(CC3)OCCO4)cc12	CHOP inhibitor 71
CN(C)c1ncnc2c1ncn2[C@H]1CN(Cc2cccs2)C[C@@H](CO)O1	none (no result: CHOP inhibitor, CHOP UPR activ, UPR XBP1 act)
O=C(c1ccco1)N1CCN(c2ncnc3scc(-c4ccc(Cl)cc4)c23)CC1	none (no result: CHOP inhibitor, CHOP UPR activ, UPR XBP1 act)
CN(C)c1ccc(/C=N/NC(=O)CCCO)cc1	none
O=c1cc(-c2ccccc2)nc(N2CCN(Cc3ccc4c(c3)OCO4)CC2)[nH]1	CHOP inhibitor 70.7
C#CCn1cc(/C=N/NC(=O)COc2cccc3cccnc23)c2ccccc21	CHOP inhibitor 103
COc1ccc(-c2sc3ccccc3c2-c2ccc(OCCN3CCCCC3)cc2)cc1	none (no result: CHOP inhibitor)
O=C1CN(c2nc(-c3ccccc3)c3cc(Cl)ccc3n2)c2ccccc2N1	CHOP inhibitor 73.9
CC(C)(C)NC(=O)NC(=O)CSc1cccc(C(F)(F)F)c1	CHOP inhibitor 90
C[C@@H]1CCCCO[C@H](CN(C)C(=O)Cc2ccccc2)[C@H](C)CN([C@@H](C)CO)C(=O)c2cc(NC(=O)Nc3ccc(F)cc3)ccc2O1	none (no result: CHOP inhibitor, CHOP UPR activ, UPR XBP1 act)
CN(C)S(=O)(=O)c1cccc(NC(=O)COc2cccc3ccccc23)c1	none (no result: CHOP inhibitor)
CCOC(=O)C12CC1/C(=N/O)c1ccccc1O2 (centres undefined)	none (no result: FXN GAA850 act, CHOP UPR activ, UPR XBP1 act)
COc1ccc(CCn2c(O)c(C=Nc3cccc(F)c3)c(=O)[nH]c2=O)cc1OC	CHOP inhibitor 80
N#C/C=C(/N)N1CCN(c2ccc(Cl)c(Cl)c2)CC1	CHOP inhibitor 79.7
CC1(C(=O)NS(=O)(=O)c2cccc(OC(F)F)c2)CCN1C(=O)c1ccccc1CCc1ccccc1 (centres undefined)	none (no result: CHOP inhibitor, CHOP UPR activ, UPR XBP1 act)
CCCn1c(=S)[nH]c2cc(C(=O)NCC3CCCO3)ccc2c1=O (centres undefined)	none
COC(=O)c1cccc2c1-c1ccccc1/C2=N/O	CHOP inhibitor 87
CC(=O)Nc1cccc(NC(=O)CSc2ncc(-c3ccc(Cl)cc3)n2Cc2ccco2)c1	CHOP inhibitor 88
COC(=O)c1cc2occc2n1Cc1c(F)cccc1Cl	none (no result: FXN GAA850 act, CHOP UPR activ, UPR XBP1 act)
COc1ccc(CNCC(O)(c2ccccc2)c2ccc(F)cc2)cc1 (centres undefined)	none (no result: CHOP inhibitor)
CCCCCCP(=O)(O)c1ccccc1	none
COCC(=O)N[C@@H]1c2ccccc2CC[C@@H]1OCc1ccccc1	none (no result: CHOP inhibitor)
COc1ccccc1-c1cc(C(F)(F)F)nc(N2CCOCC2)n1	CHOP inhibitor 72
COc1cc(CNCCO)cc(Br)c1OCc1ccccc1Cl	none
Cc1cc(C)nc(SCc2nnc(SCC(=O)Nc3ccc(Cl)c(C(F)(F)F)c3)o2)n1	CHOP inhibitor 75.5
O=C(Nc1ccc2nc([C@@H]3O[C@H](CO)[C@@H](O)[C@H](O)[C@H]3O)[nH]c2c1)NC(c1ccccc1)c1ccccc1	none (no result: CHOP inhibitor, CHOP UPR activ, UPR XBP1 act)
CCOc1ccc(/C=N/NC(=O)Cc2csc(Nc3cccc(C(F)(F)F)c3)n2)c(OCC)c1	none
CSc1nc(-c2ccco2)nn1C(=O)c1ccccc1	none
CCOc1ccc(S(=O)(=O)NC(C)(C)C)cc1-c1nc2c(C(C)(C)C)nn(C)c2c(=O)[nH]1	CHOP inhibitor 81.3
CCCCC(=O)NC(c1cccs1)c1cc(Cl)c2cccnc2c1O (centres undefined)	CHOP inhibitor 97.2
COc1ccc(NC2=CC(c3ccc(F)cc3)N(c3ccc(OC)cc3)C2=O)cc1 (centres undefined)	CHOP inhibitor 82
Cc1ccc(NC(=O)c2cc(N(C)C)ccc2[P+](=O)O)cc1	CHOP inhibitor 91
O=c1[nH]nc(Cc2ccc(-c3cccc(Cl)c3)o2)c2ccccc12	CHOP inhibitor 71.6
FC(F)(F)c1cccc(NC(=S)N2CCCC2)c1	none (no result: CHOP inhibitor)
CNc1cc(CSC)nc(SCc2ccc(Cl)cc2Cl)n1	CHOP inhibitor 77
CCOc1cc(/C=C2\C(=O)N(c3nc(-c4ccc(Br)cc4)cs3)N=C2c2ccccc2)ccc1O	CHOP UPR activ 642, UPR XBP1 act 99
CC(C)(C)c1ccc(NC(=O)CSc2nnc(-c3n[nH]c4ccccc34)o2)cc1	CHOP inhibitor 94
N#C/C(=C(/O)COC(=O)CSc1ccc2ccccc2c1)c1nc2ccccc2[nH]1	CHOP inhibitor 92.1
O=C(Nc1cccc(Cl)c1)c1ccc(F)c(S(=O)(=O)N2CCN(c3ccccn3)CC2)c1	CHOP inhibitor 74.2
NC(=O)CC(NC(=O)c1ccc(Br)cc1)c1ccc(N2CCN(c3ccc(F)cc3)CC2)c([N+](=O)[O-])c1 (centres undefined)	CHOP inhibitor 93.2
COC1CCC2(C)C(=CCC3C4CC(O)CC4(C)CCC32)C1 (centres undefined)	none (no result: CHOP inhibitor, CHOP UPR activ, UPR XBP1 act)
Cc1ccc(NC(=O)c2ccc(-c3cc(Cl)ccc3Cl)o2)c(C)c1	none (no result: CHOP inhibitor, CHOP UPR activ, UPR XBP1 act)
COc1ccc(-c2nnc(Nc3nc4c(OC)cccc4s3)o2)cc1	none (no result: CHOP UPR activ, UPR XBP1 act)
CCC(C)c1ccc(-c2cc(C(=O)OCC(=O)Nc3cc(C)on3)c3ccccc3n2)cc1 (centres undefined)	CHOP inhibitor 85
Cc1cccc(Nc2nc(-c3c(C)nc4ccccn34)cs2)c1	CHOP inhibitor 77
O=C1CC(c2ccco2)Cc2nc(NCC3CCCO3)ncc21 (centres undefined)	CHOP inhibitor 82
Cc1nn(C(=O)c2ccco2)c(C)c1CN1C(=O)c2ccccc2C1=O	none
CCOC(=O)C1=C(CN2CCC(C)CC2)NC(=O)NC1c1ccc(Cl)cc1 (centres undefined)	CHOP inhibitor 87
Cc1ccc(C)c(OCC(=O)N/N=C/c2c(C)nn(-c3ccccc3)c2Cl)c1	CHOP inhibitor 83 (no result: FXN GAA850 act)
CC[C@@]12C(=O)N(c3cccc(F)c3)C(=O)N1[C@H](c1ccc(F)cc1)[C@@H]1C(=O)N(C3CCCCC3)C(=O)[C@@H]12	FXN GAA850 act 12.6 (no result: CHOP inhibitor)
Cc1cc(C)c(C)c(S(=O)(=O)NCC(=O)Nc2sc3c(c2C(N)=O)CCCC3)c1C	CHOP inhibitor 95
O=S(=O)(NCc1cc(-c2ccccc2Cl)no1)c1ccc(Cl)cc1	CHOP inhibitor 74
Cc1ccc(NC(=O)c2cc(NC(=O)c3ccco3)ccc2N2CCOCC2)cc1	none
Cc1cccc(NC(=S)NC2CCN(Cc3ccccc3)CC2)c1C	none
